# Experimental data: ChEMBL document CHEMBL5260840 (J Med Chem, 2019)
# pIC50: −log10 of the molar value.
# Legend:
# [1] = molecular target: T1, von Hippel-Lindau disease tumor suppressor/Bromodomain-containing protein 9 (Homo sapiens) (UniProt Q9H8M2+P40337); assay: PROTAC activity at VHL/BRD9 in human HeLa cells assessed as remaining BRD9 protein level at 1 uM incubated for 16 hrs by Western blot analysis relative to control; assay type: cell-based
# Procedure, shortened: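 HeLa cells treated with compound for the stated time before harvest; BRD9, BRD7 and β-actin detected by Western blot with β-actin loading control; band intensities quantified.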
# [2] = molecular target: T2, von Hippel-Lindau disease tumor suppressor/Bromodomain-containing protein 7 (Homo sapiens) (UniProt Q9NPI1+P40337); assay: PROTAC activity at VHL/BRD7 in human HeLa cells assessed as remaining BRD7 protein level at 1 uM incubated for 4 hrs by Western blot analysis relative to control; assay type: cell-based
# T2 sequence (P40337 whole entry, looked up): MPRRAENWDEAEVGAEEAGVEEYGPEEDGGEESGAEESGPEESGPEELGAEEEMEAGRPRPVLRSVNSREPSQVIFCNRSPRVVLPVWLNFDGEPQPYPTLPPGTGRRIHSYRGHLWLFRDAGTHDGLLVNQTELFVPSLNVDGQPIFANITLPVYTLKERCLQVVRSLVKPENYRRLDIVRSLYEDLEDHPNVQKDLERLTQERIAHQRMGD
# T2 sequence (Q9NPI1 whole entry, looked up): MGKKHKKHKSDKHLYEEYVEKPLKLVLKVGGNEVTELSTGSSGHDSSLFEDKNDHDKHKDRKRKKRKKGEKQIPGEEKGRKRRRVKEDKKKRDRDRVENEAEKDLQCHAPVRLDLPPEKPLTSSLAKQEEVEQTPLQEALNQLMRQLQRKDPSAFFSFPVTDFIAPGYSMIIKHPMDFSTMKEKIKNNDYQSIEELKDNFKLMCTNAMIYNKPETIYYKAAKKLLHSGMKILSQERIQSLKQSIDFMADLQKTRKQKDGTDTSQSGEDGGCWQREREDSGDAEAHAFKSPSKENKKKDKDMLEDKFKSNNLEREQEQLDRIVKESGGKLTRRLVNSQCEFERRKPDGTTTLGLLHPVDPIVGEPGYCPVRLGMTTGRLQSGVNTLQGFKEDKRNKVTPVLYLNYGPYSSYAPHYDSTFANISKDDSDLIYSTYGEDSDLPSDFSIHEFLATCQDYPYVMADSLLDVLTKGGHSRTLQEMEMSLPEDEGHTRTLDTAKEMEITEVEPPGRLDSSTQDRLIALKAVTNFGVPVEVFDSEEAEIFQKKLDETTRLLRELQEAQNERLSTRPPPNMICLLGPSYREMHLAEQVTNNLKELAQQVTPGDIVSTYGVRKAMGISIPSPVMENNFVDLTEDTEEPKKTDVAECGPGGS
# [3] = molecular target: T2, von Hippel-Lindau disease tumor suppressor/Bromodomain-containing protein 7 (Homo sapiens); assay: PROTAC activity at VHL/BRD7 in human HeLa cells assessed as remaining BRD7 protein level at 1 uM incubated for 16 hrs by Western blot analysis relative to control; assay type: cell-based
# [4] = molecular target: T1, von Hippel-Lindau disease tumor suppressor/Bromodomain-containing protein 9 (Homo sapiens); assay: PROTAC activity at VHL/BRD9 in human Ri-1 cells assessed as remaining BRD9 protein level at 1 uM incubated for 2 hrs by Western blot analysis relative to control; assay type: cell-based
# Procedure, shortened: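 Ri-1 cells exposed to compound for the stated time before harvest; BRD9, BRD7 and β-actin measured by Western blot, band intensities quantified and set against DMSO-treated control.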
# [5] = molecular target: T2, von Hippel-Lindau disease tumor suppressor/Bromodomain-containing protein 7 (Homo sapiens); assay: PROTAC activity at VHL/BRD7 in human Ri-1 cells assessed as remaining BRD7 protein level at 1 uM incubated for 2 hrs by Western blot analysis relative to control; assay type: cell-based
# [6] = test system: EOL1; assay: Antiproliferative activity against human EOL1 cells assessed as inhibition of cell growth incubated for 7 days by CellTiterGlo assay; assay type: functional, cell-based; settings: EOL1, 168 h
# [7] = test system: A204; assay: Antiproliferative activity against human A204 cells assessed as inhibition of cell growth incubated for 7 days by CellTiterGlo assay; assay type: functional, cell-based; settings: A204, 168 h
# [8] = molecular target: T3, Protein cereblon/Bromodomain-containing protein 7 (Homo sapiens) (UniProt Q9NPI1+Q96SW2); assay: PROTAC activity at CRBN/BRD7 in human HeLa cells assessed as remaining BRD7 protein level at 1 uM incubated for 16 hrs by Western blot analysis relative to control; assay type: cell-based
# T3 sequence (Q96SW2 whole entry, looked up): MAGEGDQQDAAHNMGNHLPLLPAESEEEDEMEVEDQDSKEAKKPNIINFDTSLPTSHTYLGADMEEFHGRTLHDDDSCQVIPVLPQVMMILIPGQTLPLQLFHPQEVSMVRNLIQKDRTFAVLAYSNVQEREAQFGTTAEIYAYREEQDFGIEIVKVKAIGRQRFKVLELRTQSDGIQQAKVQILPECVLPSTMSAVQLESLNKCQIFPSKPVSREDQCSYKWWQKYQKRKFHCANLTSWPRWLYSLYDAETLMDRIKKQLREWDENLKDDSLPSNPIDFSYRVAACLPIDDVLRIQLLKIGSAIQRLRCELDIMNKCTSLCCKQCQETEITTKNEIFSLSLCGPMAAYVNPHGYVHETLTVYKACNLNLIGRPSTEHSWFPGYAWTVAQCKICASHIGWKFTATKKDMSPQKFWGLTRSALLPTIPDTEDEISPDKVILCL
# T3 sequence (Q9NPI1 whole entry, looked up): as the sequence (Q9NPI1 whole entry, looked up) above
# Procedure, shortened: (§1)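 HeLa cells given 1 µM compound for 16 h before harvest. BRD9, BRD7 and β-actin detected by Western blot; band intensities quantified.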
# [9] = molecular target: T3, Protein cereblon/Bromodomain-containing protein 7 (Homo sapiens); assay: PROTAC activity at CRBN/BRD7 in human HeLa cells assessed as remaining BRD7 protein level at 1 uM incubated for 4 hrs by Western blot analysis relative to control; assay type: cell-based
# Procedure, shortened: (§2)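 Cells given 1 µM compound before harvest: HeLa 4 h, RI-1 2 h and 8 h. BRD9, BRD7 and β-actin detected by Western blot; band intensities quantified.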
# [10] = molecular target: T4, Protein cereblon/Bromodomain-containing protein 9 (Homo sapiens) (UniProt Q9H8M2+Q96SW2); assay: PROTAC activity at CRBN/BRD9 in human HeLa cells assessed as remaining BRD9 protein level at 1 uM incubated for 4 hrs by Western blot analysis relative to control; assay type: cell-based; procedure, shortened: as §2
# T4 sequence (Q96SW2 whole entry, looked up): as the sequence (Q96SW2 whole entry, looked up) above
# T4 sequence (Q9H8M2 whole entry, looked up): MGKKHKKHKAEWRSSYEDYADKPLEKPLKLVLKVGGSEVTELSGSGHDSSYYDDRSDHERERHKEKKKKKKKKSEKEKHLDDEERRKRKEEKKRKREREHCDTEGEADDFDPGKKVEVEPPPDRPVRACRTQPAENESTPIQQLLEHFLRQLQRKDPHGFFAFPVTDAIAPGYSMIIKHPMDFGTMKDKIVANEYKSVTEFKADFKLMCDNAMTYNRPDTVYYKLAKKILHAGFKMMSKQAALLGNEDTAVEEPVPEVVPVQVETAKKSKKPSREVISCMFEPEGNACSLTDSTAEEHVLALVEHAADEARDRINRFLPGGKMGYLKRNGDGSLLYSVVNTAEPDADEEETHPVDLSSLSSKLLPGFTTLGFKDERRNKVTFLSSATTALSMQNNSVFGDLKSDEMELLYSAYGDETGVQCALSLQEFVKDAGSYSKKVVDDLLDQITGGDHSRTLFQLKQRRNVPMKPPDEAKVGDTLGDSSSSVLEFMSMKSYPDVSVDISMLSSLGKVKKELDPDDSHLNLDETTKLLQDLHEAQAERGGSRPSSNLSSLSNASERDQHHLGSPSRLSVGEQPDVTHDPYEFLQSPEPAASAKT
# [11] = molecular target: T4, Protein cereblon/Bromodomain-containing protein 9 (Homo sapiens); assay: PROTAC activity at CRBN/BRD9 in human HeLa cells assessed as remaining BRD9 protein level at 1 uM incubated for 16 hrs by Western blot analysis relative to control; assay type: cell-based; procedure, shortened: as §1
# T1 sequence (P40337 whole entry, looked up): as the sequence (P40337 whole entry, looked up) above
# T1 sequence (Q9H8M2 whole entry, looked up): as the sequence (Q9H8M2 whole entry, looked up) above
Activity [2] [%],Activity [4] [%],Activity [5] [%],Structure (SMILES),also measured
89,–,–,COc1cc(-c2cn(C)c(=O)c3cnccc23)cc(OC)c1CN1CCN(CCOCCOCCOCCOCCOc2cc(-c3scnc3C)ccc2CNC(=O)[C@@H]2C[C@@H](O)CN2C(=O)[C@@H](NC(=O)C2(C#N)CC2)C(C)(C)C)CC1,Activity [1]: 98%; Activity [3]: 124%
31,92,106,COc1cc(-c2cn(C)c(=O)c3cnccc23)cc(OC)c1CN1CC(NC(=O)CCCCOCCOc2cc(-c3scnc3C)ccc2CNC(=O)[C@@H]2C[C@@H](O)CN2C(=O)[C@@H](NC(=O)C2(F)CC2)C(C)(C)C)C1,–
126,125,149,COc1cc(-c2cn(C)c(=O)c3cnccc23)c(OC)cc1CN1CCN(CCOCCOCCOc2cc(-c3scnc3C)ccc2CNC(=O)[C@@H]2C[C@@H](O)CN2C(=O)[C@@H](NC(=O)C2(F)CC2)C(C)(C)C)CC1,–
206,127,134,COc1cc(-c2cn(C)c(=O)c3cnccc23)c(OC)cc1CN1CCN(CCOCCOCCOCCOc2cc(-c3scnc3C)ccc2CNC(=O)[C@@H]2C[C@@H](O)CN2C(=O)[C@@H](NC(=O)C2(F)CC2)C(C)(C)C)CC1,–
25,68,70,COc1cc(-c2cn(C)c(=O)c3cnccc23)cc(OC)c1CN1CC(NC(=O)CCCCOc2cc(-c3scnc3C)ccc2CNC(=O)[C@@H]2C[C@@H](O)CN2C(=O)[C@@H](NC(=O)C2(F)CC2)C(C)(C)C)C1,–
90,–,–,COc1cc(-c2cn(C)c(=O)c3cnccc23)cc(OC)c1CN(C)C,pIC50 [6]: 7.05; pIC50 [7]: 6.43
103,89,98,COc1cc(-c2cn(C)c(=O)c3cnccc23)cc(OC)c1CN1CC(NC(=O)COCCOCCOCCOc2cc(-c3scnc3C)ccc2CNC(=O)[C@@H]2C[C@@H](O)CN2C(=O)[C@@H](NC(=O)C2(F)CC2)C(C)(C)C)C1,–
88,–,–,COc1cc(-c2cn(C)c(=O)c3cnccc23)cc(OC)c1CN1CCN(CCOCCOCCOc2cc(-c3scnc3C)ccc2CNC(=O)[C@@H]2C[C@@H](O)CN2C(=O)[C@@H](NC(=O)C2(C#N)CC2)C(C)(C)C)CC1,Activity [1]: 63%; Activity [3]: 187%
–,–,–,COc1cc(-c2cn(C)c(=O)c3cnccc23)c(OC)cc1CN(C)C,pIC50 [6]: 6.47; pIC50 [7]: 5.45
182,105,125,COc1cc(-c2cn(C)c(=O)c3cnccc23)cc(OC)c1CN1CCN(CCOCCOCCOCCOc2cc(-c3scnc3C)ccc2CNC(=O)[C@@H]2C[C@@H](O)CN2C(=O)[C@@H](NC(=O)C2(F)CC2)C(C)(C)C)CC1,–
138,95,85,COc1cc(-c2cn(C)c(=O)c3cnccc23)c(OC)cc1CN1CC(NC(=O)COCCOCCOCCOc2cc(-c3scnc3C)ccc2CNC(=O)[C@@H]2C[C@@H](O)CN2C(=O)[C@@H](NC(=O)C2(F)CC2)C(C)(C)C)C1,–
110,–,–,COc1cc(-c2cn(C)c(=O)c3cnccc23)cc(OC)c1CN1CCN(CCOCCOCCOCCOCCOc2cc(-c3scnc3C)ccc2CNC(=O)[C@@H]2C[C@@H](O)CN2C(=O)[C@@H](NC(=O)C2(F)CC2)C(C)(C)C)CC1,Activity [1]: 97%; Activity [3]: 163%
54,110,131,COc1cc(-c2cn(C)c(=O)c3cnccc23)c(OC)cc1CN1CC(NC(=O)CCCCOc2cc(-c3scnc3C)ccc2CNC(=O)[C@@H]2C[C@@H](O)CN2C(=O)[C@@H](NC(=O)C2(F)CC2)C(C)(C)C)C1,–
98,69,83,COc1cc(-c2cn(C)c(=O)c3cnccc23)cc(OC)c1CN1CCN(CCCCCOCCOc2cc(-c3scnc3C)ccc2CNC(=O)[C@@H]2C[C@@H](O)CN2C(=O)[C@@H](NC(=O)C2(F)CC2)C(C)(C)C)CC1,–
29,109,125,COc1cc(-c2cn(C)c(=O)c3cnccc23)cc(OC)c1CN1CC(NC(=O)COCCOc2cc(-c3scnc3C)ccc2CNC(=O)[C@@H]2C[C@@H](O)CN2C(=O)[C@@H](NC(=O)C2(F)CC2)C(C)(C)C)C1,–
104,–,–,COc1cc(-c2cn(C)c(=O)c3cnccc23)cc(OC)c1CN1CCN(CCOCCOCCOCCOCCOCC(=O)N[C@H](C(=O)N2C[C@H](O)C[C@H]2C(=O)NCc2ccc(-c3scnc3C)cc2)C(C)(C)C)CC1,Activity [1]: 112%; Activity [3]: 54%

Activity [2] [%],Activity [4] [%],Activity [5] [%],Structure (SMILES),also measured
280,103,120,COc1cc(-c2cn(C)c(=O)c3cnccc23)c(OC)cc1CN1CC(NC(=O)COCCOCCOc2cc(-c3scnc3C)ccc2CNC(=O)[C@@H]2C[C@@H](O)CN2C(=O)[C@@H](NC(=O)C2(F)CC2)C(C)(C)C)C1,–
151,65,65,COc1cc(-c2cn(C)c(=O)c3cnccc23)c(OC)cc1CN1CCN(CCCCCOc2cc(-c3scnc3C)ccc2CNC(=O)[C@@H]2C[C@@H](O)CN2C(=O)[C@@H](NC(=O)C2(F)CC2)C(C)(C)C)CC1,–
109,–,–,COc1cc(-c2cn(C)c(=O)c3cnccc23)cc(OC)c1CN1CCN(CCOCCOCCOCCOCCOc2cc(-c3scnc3C)ccc2CNC(=O)[C@@H]2C[C@@H](O)CN2C(=O)[C@@H](NC(C)=O)C(C)(C)C)CC1,Activity [1]: 114%; Activity [3]: 98%
–,–,–,COc1cc(-c2cn(C)c(=O)c3cnccc23)cc(OC)c1CN1CCN(C(=O)COCCOCCOCN[C@H](C(=O)N2C[C@H](O)C[C@H]2C(=O)NCc2ccc(-c3scnc3C)cc2)C(C)(C)C)CC1,Activity [1]: 73%; Activity [3]: 113%
106,–,–,COc1cc(-c2cn(C)c(=O)c3cnccc23)cc(OC)c1CN1CCN(CCCCCOCCOCC(=O)N[C@H](C(=O)N2C[C@H](O)C[C@H]2C(=O)NCc2ccc(-c3scnc3C)cc2)C(C)(C)C)CC1,Activity [1]: 61%; Activity [3]: 80%
95,–,–,COc1cc(-c2cn(C)c(=O)c3cnccc23)cc(OC)c1CN1CCN(CCOCCOCCOc2cc(-c3scnc3C)ccc2CNC(=O)[C@@H]2C[C@@H](O)CN2C(=O)[C@@H](NC(C)=O)C(C)(C)C)CC1,Activity [1]: 156%; Activity [3]: 107%
250,94,97,COc1cc(-c2cn(C)c(=O)c3cnccc23)c(OC)cc1CN1CC(NC(=O)CCCCOCCOc2cc(-c3scnc3C)ccc2CNC(=O)[C@@H]2C[C@@H](O)CN2C(=O)[C@@H](NC(=O)C2(F)CC2)C(C)(C)C)C1,–
107,–,–,COc1cc(-c2cn(C)c(=O)c3cnccc23)cc(OC)c1CN1CCN(CCOCCOCCOCC(=O)N[C@H](C(=O)N2C[C@H](O)C[C@H]2C(=O)NCc2ccc(-c3scnc3C)cc2)C(C)(C)C)CC1,Activity [1]: 95%; Activity [3]: 106%
53,95,92,COc1cc(-c2cn(C)c(=O)c3cnccc23)cc(OC)c1CN1CC(NC(=O)COCCOCCOc2cc(-c3scnc3C)ccc2CNC(=O)[C@@H]2C[C@@H](O)CN2C(=O)[C@@H](NC(=O)C2(F)CC2)C(C)(C)C)C1,–
–,–,–,COc1cccc2c1C(=O)c1c(O)c3c(c(O)c1C2=O)C[C@@](O)(C(=O)CO)C[C@@H]3O[C@H]1C[C@H](N)[C@H](O)[C@H](C)O1 [DOXORUBICIN],pIC50 [6]: 8.90; pIC50 [7]: 8.19
336,89,102,COc1cc(-c2cn(C)c(=O)c3cnccc23)c(OC)cc1CN1CCN(CCCCCOCCOc2cc(-c3scnc3C)ccc2CNC(=O)[C@@H]2C[C@@H](O)CN2C(=O)[C@@H](NC(=O)C2(F)CC2)C(C)(C)C)CC1,–
3,94,98,COc1cc(-c2cn(C)c(=O)c3cnccc23)c(OC)cc1CN1CCN(CCOCCOc2cc(-c3scnc3C)ccc2CNC(=O)[C@@H]2C[C@@H](O)CN2C(=O)[C@@H](NC(=O)C2(F)CC2)C(C)(C)C)CC1,–
158,99,112,COc1cc(-c2cn(C)c(=O)c3cnccc23)c(OC)cc1CN1CC(NC(=O)COCCOc2cc(-c3scnc3C)ccc2CNC(=O)[C@@H]2C[C@@H](O)CN2C(=O)[C@@H](NC(=O)C2(F)CC2)C(C)(C)C)C1,–
–,–,–,COc1cc(-c2cn(C)c(=O)c3cnccc23)cc(OC)c1CN1CCN(CCOCCOCCOCCOCC(=O)NCCNc2cccc3c2C(=O)N(C2CCC(=O)NC2=O)C3=O)CC1 (stereo not given),Activity [8]: 94%; Activity [9]: 106%; Activity [10]: 19%; Activity [11]: 11%
–,–,–,COc1cc(-c2cn(C)c(=O)c3cnccc23)cc(OC)c1CN(C)CC(=O)NCCOCCOCCNc1cccc2c1C(=O)N(C1CCC(=O)NC1=O)C2=O (stereo not given),pIC50 [6]: 8.31; pIC50 [7]: 7.05
